Published values from different studies.

CC(O)(CS(=O)(=O)c1ccc(F)cc1)C(=O)Nc1ccc(C#N)c(C(F)(F)F)c1 (centres unmarked)  CC50 (Vero; cell growth or viability, resazurin): > 100 µM
COc1ccc([C@@]23Oc4cc(OC)cc(OC)c4[C@@]24N=C(C2CC2)N[C@@]4(O)[C@H](C(=O)N(C)OC)[C@H]3c2ccccc2)cc1  CC50 (Vero; cell growth or viability, MTT; 24 h): > 20 µM
CC(C)(N)CNC(=O)O[C@H]1CCC[C@@]2(C1)OOC1(O2)C2CC3CC(C2)CC1C3 (some centres unmarked)  Cmax (male CD-1 mouse, plasma; oral, 10 mg/kg): 191 ng/mL
COc1ccsc1CNCC[C@@]1(c2ccccn2)CCOC2(CCCC2)C1  Vd (human, plasma; intravenous, 3 mg, single dose, healthy volunteers, infusion): 129 L
CNC(=O)c1ccc(-c2cnn3ccc(C(=O)N(C)c4ccc(Cl)c(C(=O)O)c4)cc23)cc1  Cmax (female C57BL/6 mouse, plasma; oral, 3 mg/kg/day): 1 ng/mL
COCC1=N[C@@]2(O)[C@H](C(=O)N(C)OC)[C@@H](c3ccccc3)[C@]3(c4ccc(OC)cc4)Oc4cc(OC)cc(OC)c4[C@]23N1  CC50 (Vero; cell growth or viability, MTT; 24 h): > 20 µM
CNC(=O)c1ccc(-c2cnn3ccc(C(=O)N(C)c4ccc(Cl)c(C(=O)OC)c4)cc23)cc1  Cmax (female C57BL/6 mouse, plasma; oral, 1 mg/kg/day): 0.1 ng/mL
NCCNC(=O)O[C@H]1CCC[C@@]2(C1)OOC1(O2)C2CC3CC(C2)CC1C3 (some centres unmarked)  Cmax (male CD-1 mouse, plasma; oral, 10 mg/kg): 240 ng/mL
